Data taken from ChEMBL document CHEMBL1141691, “Synthesis and antibacterial activity of the C-7 side chain of 3-aminoquinazolinediones” (Bioorg Med Chem Lett, 2008).
Values after ≈ are worked out from the molar mass of the structure shown.

Tests used:
Escherichia coli [1] = experiment: Antibacterial activity against wild-type Escherichia coli MC4100 by microbroth dilution susceptibility assay; type: functional
Outline: (§1)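 MIC determined by standard broth microdilution following CLSI (formerly NCCLS) guidelines. Value is the lowest concentration inhibiting bacterial growth.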

Staphylococcus aureus = experiment: Antibacterial activity against Staphylococcus aureus 29213 by microbroth dilution susceptibility assay; type: functional; outline: as §1
Streptococcus pyogenes = experiment: Antibacterial activity against Streptococcus pyogenes C203 by microbroth dilution susceptibility assay; type: functional; outline: as §1
Escherichia coli [2] = experiment: Antibacterial activity against TolC knock-out Escherichia coli by microbroth dilution susceptibility assay; type: functional; outline: as §1
[3] = Inhibition of Escherichia coli DNA gyrase
Enterococcus faecalis = experiment: Antibacterial activity against Enterococcus faecalis MGH-2 by microbroth dilution susceptibility assay; type: functional; outline: as §1

| SMILES | MIC (Escherichia coli [1]) [µg/mL] | MIC (Staphylococcus aureus) [µg/mL] | MIC (Streptococcus pyogenes) [µg/mL] | MIC (Escherichia coli [2]) [µg/mL] | IC50 [3] [nM] | MIC (Enterococcus faecalis) [µg/mL] |
| --- | --- | --- | --- | --- | --- | --- |
| Cc1c(N2CCCC2)c(F)cc2c(=O)n(N)c(=O)n(C3CC3)c12 | 16 (≈ 50.3 µM) | 1 (≈ 3.14 µM) | 1 (≈ 3.14 µM) | 0.13 (≈ 0.408 µM) | 1900 | 2 (≈ 6.28 µM) |
| Cc1c(N2CCNCC2)c(F)cc2c(=O)n(N)c(=O)n(C3CC3)c12 | 4 (≈ 12 µM) | 32 (≈ 96 µM) | 4 (≈ 12 µM) | 1 (≈ 3 µM) | 3100 | 32 (≈ 96 µM) |
| CCN[C@@H](C)[C@@H]1CCN(c2c(F)cc3c(=O)n(N)c(=O)n(C4CC4)c3c2C)C1 | 8 (≈ 20.5 µM) | 0.5 (≈ 1.28 µM) | 0.13 (≈ 0.334 µM) | 0.13 (≈ 0.334 µM) | 900 | 0.25 (≈ 0.642 µM) |
| Cc1c(N2CC[C@H]([C@@H](C)N)C2)c(F)cc2c(=O)n(N)c(=O)n(C3CC3)c12 | 2 (≈ 5.53 µM) | 1 (≈ 2.77 µM) | 0.25 (≈ 0.692 µM) | 0.13 (≈ 0.36 µM) | 800 | 0.25 (≈ 0.692 µM) |
| Cc1c(N2CC[C@@H]([C@H](C)N)C2)c(F)cc2c(=O)n(N)c(=O)n(C3CC3)c12 | 0.5 (≈ 1.38 µM) | 0.13 (≈ 0.36 µM) | 0.015 (≈ 0.0415 µM) | 0.03 (≈ 0.083 µM) | 200 | 0.06 (≈ 0.166 µM) |
| CN[C@@H](C)[C@@H]1CCN(c2c(F)cc3c(=O)n(N)c(=O)n(C4CC4)c3c2C)C1 | 4 (≈ 10.7 µM) | 0.5 (≈ 1.33 µM) | 0.015 (≈ 0.04 µM) | 0.03 (≈ 0.0799 µM) | 200 | 0.13 (≈ 0.346 µM) |
| Cc1c(N2CCC(C(N)c3ccccc3)C2)c(F)cc2c(=O)n(N)c(=O)n(C3CC3)c12 (stereo unspecified) | 4 (≈ 9.45 µM) | 0.13 (≈ 0.307 µM) | 0.03 (≈ 0.0708 µM) | 0.06 (≈ 0.142 µM) | 260 | 0.25 (≈ 0.59 µM) |
| Cc1c(N2CC[C@H]([C@H](C)N)C2)c(F)cc2c(=O)n(N)c(=O)n(C3CC3)c12 | 4 (≈ 11.1 µM) | 2 (≈ 5.53 µM) | 0.5 (≈ 1.38 µM) | 0.13 (≈ 0.36 µM) | 600 | 2 (≈ 5.53 µM) |
| O=C(O)c1cn(C2CC2)c2cc(N3CCNCC3)c(F)cc2c1=O [CIPROFLOXACIN] |  | 0.5 (≈ 1.51 µM) | 2 (≈ 6.04 µM) |  |  | 0.4 (≈ 1.21 µM) |
| Cc1c(N2CCC(C(C)N)C2)c(F)cc2c(=O)n(N)c(=O)n(C3CC3)c12 (stereo unspecified) | 4 (≈ 11.1 µM) | 0.5 (≈ 1.38 µM) | 0.03 (≈ 0.083 µM) | 0.25 (≈ 0.692 µM) | 600 | 1 (≈ 2.77 µM) |
| Cc1c(N2CC[C@@H]([C@@H](C)N)C2)c(F)cc2c(=O)n(N)c(=O)n(C3CC3)c12 | 2 (≈ 5.53 µM) | 0.5 (≈ 1.38 µM) | 0.06 (≈ 0.166 µM) | 0.13 (≈ 0.36 µM) | 300 | 0.5 (≈ 1.38 µM) |
| Cc1c(N2CCCCC2)c(F)cc2c(=O)n(N)c(=O)n(C3CC3)c12 | > 64 | 4 (≈ 12 µM) | 4 (≈ 12 µM) | 0.25 (≈ 0.752 µM) | 6300 | 4 (≈ 12 µM) |

The next lines start with the values.

| MIC (Escherichia coli [1]) [µg/mL] | MIC (Staphylococcus aureus) [µg/mL] | MIC (Streptococcus pyogenes) [µg/mL] | MIC (Escherichia coli [2]) [µg/mL] | IC50 [3] [nM] | MIC (Enterococcus faecalis) [µg/mL] | SMILES |
| --- | --- | --- | --- | --- | --- | --- |
| 16 (≈ 44.3 µM) | 4 (≈ 11.1 µM) | 0.125 (≈ 0.346 µM) | 0.5 (≈ 1.38 µM) | 1200 | 4 (≈ 11.1 µM) | Cc1c(N2CCC(CCN)C2)c(F)cc2c(=O)n(N)c(=O)n(C3CC3)c12 (stereo unspecified) |
| 1 (≈ 3 µM) | 8 (≈ 24 µM) | 1 (≈ 3 µM) | 0.25 (≈ 0.75 µM) | 200 | 8 (≈ 24 µM) | Cc1c(N2CCC(N)C2)c(F)cc2c(=O)n(N)c(=O)n(C3CC3)c12 (stereo unspecified) |
| 8 (≈ 21.3 µM) | 0.5 (≈ 1.33 µM) | 0.03 (≈ 0.0799 µM) | 0.13 (≈ 0.346 µM) | 400 | 0.25 (≈ 0.666 µM) | CCC(N)C1CCN(c2c(F)cc3c(=O)n(N)c(=O)n(C4CC4)c3c2C)C1 (stereo unspecified) |
| 2 (≈ 5.36 µM) | 0.25 (≈ 0.669 µM) | 0.03 (≈ 0.0803 µM) | 0.03 (≈ 0.0803 µM) | 800 | 0.13 (≈ 0.348 µM) | Cc1c(N2CCC(C3(N)CC3)C2)c(F)cc2c(=O)n(N)c(=O)n(C3CC3)c12 (stereo unspecified) |
| 2 (≈ 5.76 µM) | 0.5 (≈ 1.44 µM) | 0.06 (≈ 0.173 µM) | 0.13 (≈ 0.374 µM) | 400 | 0.5 (≈ 1.44 µM) | Cc1c(N2CCC(CN)C2)c(F)cc2c(=O)n(N)c(=O)n(C3CC3)c12 (stereo unspecified) |
| 16 (≈ 42.6 µM) | 1 (≈ 2.66 µM) | 0.125 (≈ 0.333 µM) | 0.25 (≈ 0.666 µM) | 1600 | 2 (≈ 5.33 µM) | Cc1c(N2CCC(C(C)(C)N)C2)c(F)cc2c(=O)n(N)c(=O)n(C3CC3)c12 (stereo unspecified) |
| > 64 | 32 (≈ 105 µM) | 64 (≈ 210 µM) | 2 (≈ 6.57 µM) | 12500 | 64 (≈ 210 µM) | Cc1c(N2CCC2)c(F)cc2c(=O)n(N)c(=O)n(C3CC3)c12 |
